High-throughput results deposited in PubChem BioAssay by The Scripps Research Institute Molecular Screening Center.
Sampled rows, rich in hits. Any-hit rate of the full collection: about 1.3%.
HTRA1 inhibitor: HTRA1 serine protease inhibitors, primary screen, biochemical, fluorescence polarization, HTS. recombinant HTRA1, FP-rhodamine activity-based probe. inhibition, % at 5.96 µM. 340,000 tested, 0.5% active. Q92743; in the data active = inhibition above about 36%;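 note: 0% = enzyme with DMSO and 100% = wells lacking enzyme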
Tn6 DDE FP: inhibitors of Tn6 peptide binding to fibrin DD(E), primary screen, biochemical, fluorescence polarization, human fibrin, Tn6 probe; Fibrin DD(E) TRITC-Tn6 fluorescence polarization displacement; inhibition, % at 8.3 µM; 370,000 tested, 0.21% active; AID 720509, 2013;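 active = inhibition above a per-campaign cutoff: mean of compounds within control limits plus 3 SD, cut at about 15% in these data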;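 note: 0% = median of all compound wells on the plate and 100% = blocking peptide control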
Target sequence (P02675 whole entry, looked up): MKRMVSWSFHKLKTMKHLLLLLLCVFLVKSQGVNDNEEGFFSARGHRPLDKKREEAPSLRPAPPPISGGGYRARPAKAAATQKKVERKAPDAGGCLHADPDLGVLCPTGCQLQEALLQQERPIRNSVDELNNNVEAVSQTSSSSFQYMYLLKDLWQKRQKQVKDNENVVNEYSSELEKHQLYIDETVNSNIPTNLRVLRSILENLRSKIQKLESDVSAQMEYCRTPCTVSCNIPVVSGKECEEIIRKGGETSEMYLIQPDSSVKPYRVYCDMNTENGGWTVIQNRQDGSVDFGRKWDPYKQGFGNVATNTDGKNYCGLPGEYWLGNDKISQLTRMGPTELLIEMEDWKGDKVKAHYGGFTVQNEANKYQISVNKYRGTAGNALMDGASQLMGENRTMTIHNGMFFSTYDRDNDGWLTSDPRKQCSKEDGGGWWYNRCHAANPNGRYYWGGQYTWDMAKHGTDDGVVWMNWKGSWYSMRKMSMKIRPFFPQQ
Tn7 DDE FP: inhibitors of Tn7 peptide binding to fibrin DD(E), primary screen, biochemical, fluorescence polarization, human fibrin, Tn7 probe; AID 720508, 2013; Fibrinogen beta chain (Homo sapiens), P02675; inhibition, % at 8.3 µM; FP displacement of FITC-Tn7 peptide from fibrin DD(E); 0% = median of compound wells per plate; 370,000 tested, 0.13% active;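 active = inhibition above the mean of compounds falling within the control limits plus 3 SD of them, cut at about 14% in these data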;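 note: 0% = plate median of compound wells and 100% = 10 µM Aha-Tn7 peptide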
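System: human fibrin DD(E); quantity: Fibrin-DD(E) at 2 µM final; also added: fluorescent Tn7 probe at 0.1 µM; compound dosing: single nominal test concentration of 8.3 µM per compound; schedule: 10 min preincubation, 3 h with tracer, room temperature; detection: fluorescence polarization of the labelled Tn7 tracer; repeats: one replicate per compound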
mABHD4 FP: ABHD4 inhibitors, primary screen, biochemical, fluorescence polarization, mouse | purified mABHD4, FP-Rh probe fluorescence polarization | inhibition, % at 8.92 µM | 370,000 tested, 0.54% active | (Lyso)-N-acylphosphatidylethanolamine lipase (Mus musculus), Q8VD66 | AID 720543, 2013;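 active = inhibition exceeding the mean over every tested compound plus 3 SD, cut at about 30% in these data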;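 note: 0% = plate median of compound wells and 100% = S159A mutant with DMSO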
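Assay system: Wild-type mouse ABHD4 protein | Medium: HEPES pH 7.0 buffer, 150 mM NaCl, 0.01% Pluronic F-127 | Incubation: Enzyme–compound pre-incubation 45 min, then probe 60 min, both 25 °C | Technique: Fluorescence polarization with parallel and perpendicular emission, 525/598 nm | Evaluation: % inhibition of FP-Rh probe binding versus controls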
TCR CD3 inh: inhibitors of human TCR-CD3 interaction, primary screen, biochemical, fluorescence, TAMRA-labeled TCR probe; T-cell receptor (TCR); 360,000 tested, 0.37% active; inhibition, % at 9.4 µM; AID 651800, 2012; in the data active = inhibition above about 19%;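 note: recombinant mutant TCR 2C K166C tagged with TAMRA read by polarization; 0% = receptor in buffer alone and 100% = receptor with positive control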
DDE Tn7 confirm: inhibitors of Tn7 peptide binding to fibrin DD(E), confirmation, biochemical, fluorescence polarization, human fibrin, Tn7 probe. shares compounds with Tn7 DDE FP. FP displacement of TRITC-Tn7 peptide from DD(E); 0% set at plate's compound-well median. inhibition, % at 8.3 µM. 460 tested, 5% active. AID 720628, 2013;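 active = inhibition above the campaign cutoff, the mean of compounds within control limits plus 3 SD, cut at about 14% in these data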;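 note: 100% = median FP of high control wells holding Aha-Tn7 inhibitor peptide; displacers lower polarization since freed probe rises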
DDE Tn7 FP ctr: counter-screen hit for Tn7 peptide-fibrin DD(E) binding disruption. shares compounds with Tn7 DDE FP. TRITC-Tn7 probe displacement, fluorescence polarization. inhibition, % at 8.3 µM. 460 tested, 3% active. AID 720633;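 active = inhibition above the cutoff, the mean of compounds lying between the control bounds plus 3 SD of those compounds, cut at about 17% in these data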;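 note: 0% = median of compound sample wells and 100% = excess unlabeled Aha-Tn7 peptide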
DDE Tn6 FP ctr: DD(E)-Tn6 binding inhibition, counter-screen; Fibrin DD(E), TRITC-Tn6 fluorescence polarization displacement; 0% = median of compound wells, not DMSO; inhibition, % at 8.3 µM; 680 tested, 2% active; shares compounds with Tn6 DDE FP;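 active = inhibition above the mean of test compounds lying between the control limits plus 3 SD of those, cut at about 14% in these data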;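 note: 0% = median of compound wells and 100% = wells with Aha-Tn7 blocking peptide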
Tn6 DDE conf: inhibitors of Tn6 peptide binding to fibrin DD(E), confirmation, biochemical, fluorescence polarization, human fibrin, Tn6 probe; shares compounds with Tn6 DDE FP; FP displacement of TRITC-Tn6 peptide from DD(E); 0% = per-plate median of test wells; inhibition, % at 8.3 µM; 680 tested, 10% active; AID 720631, 2013;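 active = inhibition above the mean of compounds lying within the control limits plus 3 SD, cut at about 16% in these data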;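 note: 100% = high control wells holding a competing inhibitor peptide at 10 µM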
ABHD4 confirm: ABHD4 inhibitors, retest, confirmation, biochemical, fluorescence polarization, mouse; shares compounds with mABHD4 FP; purified mABHD4, FP-Rh probe fluorescence polarization; inhibition, % at 8.92 µM; 1,800 tested, 55% active;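 active = mean inhibition across replicates above the hit cutoff set in the primary screen, cut at about 30% in these data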;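 note: 0% = wild-type ABHD4 with DMSO and 100% = catalytically dead S159A mutant with DMSO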
* = called active by the depositor; . = no result shown.

SMILES	HTRA1 inhibitor	Tn6 DDE FP	Tn7 DDE FP	mABHD4 FP	TCR CD3 inh	DDE Tn6 FP ctr	Tn6 DDE conf	others
CCCCN1C(=O)C(C(=O)OCc2ccccc2)CC2=C1CCCC2=O (stereo unspecified)	4	21*	-20	0	-1	-2	-5
CC(SC1=NCCN1S(=O)(=O)c1ccc(F)cc1)c1ccccc1 (stereo unspecified)	-9	6	7	-9	12	.	.
CCCCn1c(O)c(C(CC)=Nc2ccc3c(c2)CCC3)c(=O)[nH]c1=O	-3	17*	1	-1	2	2	-2
CCOc1ccc(NC(=O)C(CC)NC(=O)c2ccccc2CO)cc1 (stereo unspecified)	8	20*	1	1	2	-3	-6
CC(=O)C1C(=O)c2c(cccc2[N+](=O)[O-])C1=Nc1ccccc1C (stereo unspecified)	.	3	3	6	-9	.	.
CC(COc1ccc(OC(F)(F)F)cc1)CN1CCC(C(O)(c2ccccc2)c2ccccc2)CC1 (stereo unspecified)	.	22*	2	8	.	8	8
COc1ccc(N(Cc2cc3cc(OC)ccc3[nH]c2=O)C(=O)c2cccnc2)cc1	4	21*	23*	8	1	-6	-11	DDE Tn7 confirm=-6;DDE Tn7 FP ctr=-11
Nc1ccc(N2CCOCC2)c(S(=O)(=O)Nc2ccccc2Cl)c1	10	18*	5	19	19	6	4
COc1ccc(OCC(=O)Nc2cc3c(cc2C(=O)O)OCCCO3)cc1	-1	17*	7	-7	10	5	1
CCC1OC2(C)OC(=N)C1(C#N)C(C#N)(C#N)C2c1ccccc1 (stereo unspecified)	12	1	2	11	8	.	.
CCOC(=O)c1c(C)n(C)c2cc([N+](=O)[O-])c(O)c([N+](=O)[O-])c12	-1	7	0	9	-4	.	.
N=C1C(=O)NC(=O)C1c1ccccc1 (stereo unspecified)	-3	0	3	2	5	.	.
CN(CC(=O)Nc1ccccc1C(=O)NC1CC1)Cc1ccc(N(C)C)cc1	-5	40*	18*	-1	12	-6	-10	DDE Tn7 confirm=-6;DDE Tn7 FP ctr=-10
COc1ccc(C(=O)NCCC2=CCCCC2)cc1[N+](=O)[O-]	-3	-3	6	-4	-7	.	.
Cc1ccc2c(c1)N(Cc1ccccn1)C(=O)C(C)O2 (stereo unspecified)	7	17*	5	-5	6	-5	-9
O=C(C=Cc1ccccc1Cl)c1ccccc1	-8	6	-6	0	4	.	.
C[n+]1c(-c2ccccc2)cc2c(=Cc3ccccc3)c3ccccc3n21	-14	17*	-3	-108	-17	3	1
CCOC(=O)N1CCN(Cc2nc(-c3ccc(C)cc3)no2)CC1	-1	-1	16*	-4	-9	.	.	DDE Tn7 confirm=16*;DDE Tn7 FP ctr=8
COc1ccc(-c2c(S(=O)(=O)c3ccccc3)cnn2-c2ccccc2)cc1	-22	-1	-4	-7	3	.	.
CC(=O)N1CCN(c2ccc(NC(=O)/C=C/c3ccccc3)cc2)CC1	2	1	-9	11	4	.	.
CCC(C)c1ccc(C(C)NC(=S)NC2CCCCC2)cc1 (stereo unspecified)	-20	-7	-1	-4	-4	.	.
COc1ccc(NC(=O)c2ccc(CNS(=O)(=O)c3cccc(OC)c3)cc2)cc1	2	2	-1	-6	4	.	.
COc1ccc(-n2c(COc3ccccc3)nnc2SCc2nc3ccccc3[nH]2)cc1	.	18*	5	-7	.	-2	-9
O=C(NC(Cc1cccc(F)c1)C(=O)O)C1CCCCC1 (stereo unspecified)	-3	16*	-3	0	-2	-2	-6
CCOC(=O)Cc1cc(-c2ccc(F)cc2)nc2ccc3ccccc3c12	-8	16*	11	-1	5	-1	-6
SMILES	HTRA1 inhibitor	Tn6 DDE FP	Tn7 DDE FP	mABHD4 FP	TCR CD3 inh	DDE Tn6 FP ctr	Tn6 DDE conf	others
N#C/C(=C\Nc1ccc(F)c(Cl)c1)S(=O)(=O)c1ccccn1	.	-2	5	-1	-11	.	.
Cn1c(COc2ccccc2)nnc1SCc1nc2ccccc2[nH]1	-4	1	-4	-2	1	.	.
CN(Cc1cccs1)C(=O)CSc1nc(N)cc(N)n1	4	2	8	-2	10	.	.
CC1=C(C(=O)Nc2ccc(C)cc2)C(c2cccs2)NC(=S)N1 (stereo unspecified)	4	11	6	2	6	.	.
COCCCNC(=S)NNC(=O)c1ccccn1	2	3	16*	39*	0	.	.	DDE Tn7 confirm=7;DDE Tn7 FP ctr=-4;ABHD4 confirm=44*
CCn1c(=O)cc(SCC(=O)Nc2cccnc2)c2ccccc21	-5	-2	14*	-3	4	.	.	DDE Tn7 confirm=2;DDE Tn7 FP ctr=-1
Cc1ccc(NC(=O)Cc2nnc(SCC(=O)Nc3nncs3)n2C)c(C)c1	-3	-2	4	7	3	.	.
C/C(=N/Nc1ccnc2cc(Cl)ccc12)c1ccc(O)cc1	4	-4	-1	29	2	.	.
